Screening data as filed in PubChem.
CAL PDZ FP-1 – human CAL PDZ-peptide interaction inhibition; inhibition, % at 20 µM; Q9HD26; actives 0.02% (n = 330,000); purified CAL PDZ, TMR-peptide fluorescence polarization, 1 h;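 active = highest replicate inhibition of at least 40%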;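 also: plate controls were DMSO neutral control wells for no effect and unlabeled competitor peptide control wells for full effect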
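Material: tagged CAL PDZ protein CerCALP, purified; buffer or medium: sodium phosphate/NaCl buffer pH 7.4 with TCEP, IgG, Thesit; also added: fluorescent TMR peptide probe; schedule: 1 h incubation at room temperature before polarization reading; technique: fluorescence polarization from S- and P-plane intensities, G-factor corrected; control set: unlabelled peptide and DMSO controls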
CaV13 FRET inh – Disruptors of the CACNA1D IQ motif to Ca2+-dependent inactivation inhibitor domain association, primary screening, Förster resonance energy transfer in intact living …; HEK cells, CFP/YFP FRET ICDI-IQ, plate reader, 10 min; percent FRET-ratio fall versus neutral wells; AID 743397; inhibition, % at 12.3 µM; actives 0.098% (n = 340,000);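 active = mean replicate inhibition of at least 30% and at least 1% of replicates passing that level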;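 also: 0% = median of the neutral control wells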
ARNT-TACC3 inh – disruptors of human ARNT/TACC3 interaction; AlphaScreen His-ARNT PAS-B/GST-TACC3 binding, luminescence; TACC3 fragment carries E629A point mutation; inhibition, % at 9.99 µM; actives 0.66% (n = 390,000); AID 623870;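 active = mean inhibition of replicates at least 50% and at least half of replicates each reaching 50%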;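 also: 0% = complete ARNT plus TACC3 wells and 100% = ARNT alone without TACC3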
CAL PDZ FP-2 – inhibitors of human CAL PDZ peptide binding; actives 0.92% (n = 300,000); purified CAL PDZ, TMR-peptide fluorescence polarization, 1 h; inhibition, % at 24.9 µM; AID 602252; Q9HD26;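 active = mean inhibition of at least 30% with at least half of replicates also reaching 30%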;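 also: 0% = DMSO neutral control and 100% = excess unlabeled competitor peptide PRC23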
The depositor's hits bear a star; x = not tested or not shown; + = active, no number. In the library only some 1.2% were active in any assay of this set; here they are far more common.

SMILES	CAL PDZ FP-1	CaV13 FRET inh	ARNT-TACC3 inh	CAL PDZ FP-2
COC(=O)c1ccccc1SCC(=O)Nc1ccc(N2CCOCC2)cc1	-2.0	-9.3	2.0	64.1*
COC1=C(N)C(=O)c2nc(-c3nc(C(=O)O)c(C)c(-c4ccc(OC)c(OC)c4O)c3N)ccc2C1=O	x	x	64.7*	x
Cc1ccc(-c2nc(C)sc2CC(=O)OCC(=O)Nc2ccc(F)c(Cl)c2)cc1	-2.3	-14.2	0.2	54.3*
CN(CC(=O)Nc1ccc(F)c(F)c1F)C(=O)C1=NN(c2ccccc2)C(=O)CC1	0.1	-6.4	x	31.5*
Cc1ccc(S(=O)(=O)N(C)C[C@H]2Oc3c(NC(=O)Nc4ccc5c(c4)OCO5)cccc3C(=O)N([C@H](C)CO)C[C@@H]2C)cc1	x	x	-8.3	x
C[C@H]1CN([C@@H](C)CO)C(=O)c2c(c3ccccc3n2C)-c2ccccc2CO[C@@H]1CN(C)S(=O)(=O)c1cccs1	x	x	11.5	x
CCN1[C@@H]2c3ccc(-c4ccccc4F)c(=O)n3C[C@H]1[C@H](CO)[C@H]2C(=O)N1CCCCC1	x	x	-12.8	x
O=C(O)/C=C/C(=O)Nc1ccc2c(c1)C(=O)c1ccccc1C2=O	-0.2	-3.7	47.6*	97.8*
CCCCNC(=O)NNC(=O)C1CC1(c1ccccc1)c1ccccc1 (stereo not drawn)	-1.2	-2.2	4.2	-6.3
COc1ccc(S(=O)(=O)N[C@@H]2CC[C@H](CC(=O)N3CCN(c4ccccc4)CC3)O[C@@H]2CO)cc1	x	x	-8.2	x
COc1ccccc1NS(=O)(=O)c1cc(NC(=O)CCNC(C)=O)ccc1C	-1.1	151.3*	1.9	6.0
O=C(NC12CC3CC(CC(C3)C1)C2)c1ccc(-c2ccc(Cl)cc2)o1	-0.5	-5.1	-8.6	2.1
CC(=O)N1CCN(C(=S)c2ccc(Cl)cc2)CC1	-0.2	-4.6	0.7	42.8*
Cc1ccc(S(=O)(=O)N(C)C[C@H]2Oc3ccc(NC(=O)Nc4ccc5c(c4)OCO5)cc3C(=O)N([C@H](C)CO)C[C@H]2C)cc1	x	x	10.4	x
Fc1cccc(F)c1/C=N/NC(=S)Nc1cccnc1	0.1	-4.4	3.1	-3.6
Cc1ccc(S(=O)(=O)NCC[C@H]2CC[C@H](NS(=O)(=O)c3ccccc3Cl)[C@@H](CO)O2)cc1	x	x	8.2	x
C[C@H](CO)N1C[C@H](C)[C@H](CN(C)S(=O)(=O)c2ccc(F)cc2)Oc2ccc(NC(=O)c3ccncc3)cc2C1=O	x	x	-1.0	x
COCc1cn(CC[C@H]2CC[C@H](NC(=O)c3ccccc3)[C@H](CO)O2)nn1	x	x	-6.4	x
CN(C)/C=C/c1[nH]c(=O)[nH]c(=O)c1[N+](=O)[O-]	-0.3	-7.0	-4.6	76.8*
Fc1ccc(NC(=S)Nc2ccc(F)c(Cl)c2)cc1Cl	-2.2	x	-4.5	-6.1
COC(=O)C(N)Cc1ccc(O)c(O)c1 (stereo not drawn)	-0.2	x	-5.4	-2.4
C[C@@H]1CCCCO[C@@H](CN(C)C(=O)Nc2ccc3c(c2)OCO3)[C@@H](C)CN([C@H](C)CO)C(=O)c2cc(NS(=O)(=O)c3ccc(F)cc3)ccc2O1	x	x	-2.2	x
Oc1cc(NCCc2cccnc2)cc2cccnc12	1.0	-12.9	73.2*	4.3
O=C(C[C@H]1C=C[C@H](NS(=O)(=O)c2cccc(F)c2)[C@@H](CO)O1)NCc1ccc2c(c1)OCO2	x	x	-9.8	x
COc1cccc(CNS(=O)(=O)c2cc(CN3C(=O)c4cccnc4C3=O)ccc2OC)c1	-2.5	-1.9	49.7*	-3.3
SMILES	CAL PDZ FP-1	CaV13 FRET inh	ARNT-TACC3 inh	CAL PDZ FP-2
O=C(Oc1c(CN2CCOCC2)cc(Cl)c2cccnc12)c1ccccc1F	-0.5	-6.2	65.5*	-1.7
CCOc1ccc(Cl)cc1CNCCCSc1ncccn1	3.7	-5.1	-18.4	69.8*
O=C(Nc1cccc(C(F)(F)F)c1)c1ccc(Cn2cc(Br)cn2)o1	-0.5	-7.7	-29.9	76.1*
O=C1CSCC(=O)N1Cc1ccc(Cl)c(Cl)c1	x	-3.8	-5.5	42.8*
CCn1ccnc1CN1CCc2c([nH]c3ccccc23)C1CC(C)C (stereo not drawn)	-2.1	-3.1	19.5	x
c1ccc2c(c1)SCc1nnc(-c3ccncc3)n1-2	-0.8	-2.8	-6.2	95.9*
CC(=O)OCC12COC3c4ccccc4OC(C)(CC1C)C3C2C (stereo not drawn)	0.1	-18.8	-7.7	50.5*
COCC(=O)Nc1ccc2c(c1)[C@H]1C[C@@H](CC(=O)NCc3cc(F)ccc3F)O[C@H](CO)[C@H]1O2	x	x	-12.7	x
CCn1ccnc1CN1CCc2c([nH]c3ccccc23)C1C(C)(C)C (stereo not drawn)	-0.8	-3.8	10.8	79.7*
COc1cc(OC)cc(C(=O)NNC(=S)NC(=O)c2cccnc2)c1	-1.2	-4.9	7.6	60.8*
CCCNC(=O)NC[C@H]1[C@@H](c2ccc(C3=CCCC3)cc2)[C@H](CO)N1C(C)=O	x	x	-4.9	x
CCOCC(=O)NC1CCc2cc(OC(=O)COCC)c(OC)c(OC)c2-c2ccc(SC)c(=O)cc21 (stereo not drawn)	-0.5	-5.1	0.3	34.1*
CC1=CC(C)C(CN(CCC[N+](C)(C)C)C(=O)Nc2ccccc2)C(C)C1 (stereo not drawn)	-0.4	-4.7	-2.5	42.1*
C/C=C/c1cnc2c(c1)C(=O)N([C@H](C)CO)C[C@H](C)[C@@H](CN(C)C(=O)c1cnccn1)O2	x	x	0.3	x
Cc1onc(-c2c(Cl)cccc2Cl)c1C(O)c1ccccc1 (stereo not drawn)	x	-3.3	-8.3	45.7*
O=C(NC(Cc1ccccc1)C(=O)O)/C(=C\c1ccc(F)cc1)NC(=O)c1ccco1 (stereo not drawn)	0.5	-1.8	12.5	-7.5
CCN(CC)C(=O)COc1ccc(N(C)S(=O)(=O)c2ccc(NC(C)=O)cc2)cc1	-0.5	-15.0	-6.3	71.3*
COc1cccc(C(=O)OCC(=O)Nc2nnc(-c3ccccc3)o2)c1	0.0	-4.2	41.8	2.5
COc1ccc(S(=O)(=O)N2CCOCC2)cc1NC(=O)CN1CCCCCC1	31.9	5.8	-0.1	35.6*
CCCCCC/C=N/Nc1nnc(Cc2ccc(OC)c(OC)c2)c(=O)[nH]1	-0.4	-20.0	54.0*	-2.9
N#Cc1cccc(-c2ccc3c(c2)[C@H]2[C@H](CCN2Cc2ccncc2)[C@H](CO)N3)c1	x	x	14.2*	x
CCC(=O)N1C[C@H](O)COC[C@H]2O[C@H](CC(=O)NCC3CCCCC3)CC[C@@H]21	x	x	-1.0	x
O=C(Cc1ccccn1)NCC[C@@H]1CC[C@@H](NC(=O)CN2CCOCC2)[C@@H](CO)O1	x	x	-1.8	x
CCC(=O)Nc1nnc(-c2ccccn2)o1	-2.6	-13.5	47.5*	-1.2
C=CCN(C(=O)c1csnn1)C(C(=O)NCc1ccccc1)c1c(F)cccc1Cl (stereo not drawn)	-0.4	-1.8	-1.4	41.3*
COc1ccc(C(=O)NC(=S)NNC(=O)c2cnccn2)cc1OC	-1.9	-5.2	63.4*	-8.8
CCNC(=O)[C@@H]1[C@@H](CO)[C@@H]2Cn3c(ccc(-c4ccccc4F)c3=O)[C@H]1N2CC1CC1	x	x	13.3	x
COc1ccc(CN(C)C[C@@H]2OCCCC[C@@H](C)Oc3ccc(NS(=O)(=O)c4cccs4)cc3C(=O)N([C@H](C)CO)C[C@H]2C)cc1	x	x	5.4	x
O=C(NC(C(=O)c1ccccc1)c1ccccc1)c1ccccc1 (stereo not drawn)	-0.1	-5.7	-3.5	38.3*
